{
  "source": "the M2OR odorant receptor database",
  "data": [
    {"biological_target": "T1, OR2M7 (Homo sapiens) (UniProt Q8NG81)", "T1 sequence (whole entry)": "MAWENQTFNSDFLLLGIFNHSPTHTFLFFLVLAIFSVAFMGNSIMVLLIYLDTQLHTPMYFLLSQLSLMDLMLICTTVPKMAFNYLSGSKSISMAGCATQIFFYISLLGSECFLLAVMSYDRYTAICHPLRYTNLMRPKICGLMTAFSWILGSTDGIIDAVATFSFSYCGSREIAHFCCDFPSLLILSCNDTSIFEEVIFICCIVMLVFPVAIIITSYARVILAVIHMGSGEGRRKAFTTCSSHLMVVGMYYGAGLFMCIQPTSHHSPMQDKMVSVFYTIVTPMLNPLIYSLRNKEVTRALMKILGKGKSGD", "conditions": "stereoisomer not certain", "in_short": "(§1)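 Values were gathered from published papers (main text and supplementary material), with extra details requested from the original authors when needed, and checked for typos and inconsistencies. Each receptor–molecule pair is called responsive (active) if the original authors judged the measured signal statistically different from baseline, and non-responsive (inactive) otherwise. Assay methods varied by source, often transient mammalian cell-line luciferase assays. Recorded details include cell line, G-protein, co-transfected protein and tags.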", "values": [
      {"compound": "CC1CCCCCCCCCCCCC(=O)C1", "note": "(stereo not given)", "odorant receptor agonist call": "inactive"},
      {"compound": "CC(CO)CS", "note": "(stereo not given)", "odorant receptor agonist call": "inactive"},
      {"compound": "CC(=O)OCc1ccccc1", "odorant receptor agonist call": "inactive"},
      {"compound": "CCCCCC(S)C(C)CO", "note": "(stereo not given)", "odorant receptor agonist call": "inactive"}
    ]},
    {"biological_target": "T2, OR2S2 (Homo sapiens) (UniProt Q9NQN1)", "T2 sequence (whole entry)": "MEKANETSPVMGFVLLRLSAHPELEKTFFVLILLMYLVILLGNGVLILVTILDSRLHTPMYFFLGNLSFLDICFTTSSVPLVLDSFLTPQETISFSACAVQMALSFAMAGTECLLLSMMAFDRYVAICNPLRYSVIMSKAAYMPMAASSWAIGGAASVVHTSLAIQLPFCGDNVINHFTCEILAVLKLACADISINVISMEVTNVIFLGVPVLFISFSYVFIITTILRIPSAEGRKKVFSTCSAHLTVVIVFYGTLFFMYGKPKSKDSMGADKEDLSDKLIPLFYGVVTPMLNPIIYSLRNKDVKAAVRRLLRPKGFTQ", "conditions": "stereoisomer not certain", "in_short": "as §1", "values": [
      {"compound": "CC1CCCCCCCCCCCCC(=O)C1", "note": "(stereo not given)", "odorant receptor agonist call": "inactive"},
      {"compound": "CC(CO)CS", "note": "(stereo not given)", "odorant receptor agonist call": "inactive"},
      {"compound": "CCCCCC(S)C(C)CO", "note": "(stereo not given)", "odorant receptor agonist call": "inactive"}
    ]},
    {"biological_target": "T3, OR2T1 (Homo sapiens) (UniProt O43869)", "T3 sequence (whole entry)": "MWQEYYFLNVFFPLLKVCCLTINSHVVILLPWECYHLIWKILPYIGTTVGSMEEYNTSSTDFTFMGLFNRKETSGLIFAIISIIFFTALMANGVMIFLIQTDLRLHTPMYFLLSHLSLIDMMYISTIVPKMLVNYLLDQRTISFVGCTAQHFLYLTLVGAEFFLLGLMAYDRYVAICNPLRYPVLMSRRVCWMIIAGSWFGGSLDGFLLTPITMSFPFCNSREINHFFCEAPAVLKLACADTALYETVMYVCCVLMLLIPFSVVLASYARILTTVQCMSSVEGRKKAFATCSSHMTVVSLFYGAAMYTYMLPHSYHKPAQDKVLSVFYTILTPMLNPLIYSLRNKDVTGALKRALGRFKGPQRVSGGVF", "conditions": "stereoisomer not certain", "in_short": "as §1", "values": [
      {"compound": "CC1CCCCCCCCCCCCC(=O)C1", "note": "(stereo not given)", "odorant receptor agonist call": "inactive"},
      {"compound": "CC(CO)CS", "note": "(stereo not given)", "odorant receptor agonist call": "inactive"},
      {"compound": "CCCCCC(S)C(C)CO", "note": "(stereo not given)", "odorant receptor agonist call": "inactive"}
    ]},
    {"biological_target": "T4, OR2T10 (Homo sapiens) (UniProt Q8NGZ9)", "T4 sequence (whole entry)": "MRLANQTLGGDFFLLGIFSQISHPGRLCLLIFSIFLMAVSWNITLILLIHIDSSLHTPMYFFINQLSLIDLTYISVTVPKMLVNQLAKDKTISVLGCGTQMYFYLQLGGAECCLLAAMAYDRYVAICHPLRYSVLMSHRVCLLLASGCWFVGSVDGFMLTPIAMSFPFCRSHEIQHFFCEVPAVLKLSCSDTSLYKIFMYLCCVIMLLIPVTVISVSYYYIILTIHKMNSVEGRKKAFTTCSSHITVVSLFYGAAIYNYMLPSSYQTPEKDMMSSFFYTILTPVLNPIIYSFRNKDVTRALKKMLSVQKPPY", "conditions": "stereoisomer not certain", "in_short": "as §1", "values": [
      {"compound": "CC(C)(C)C1CCCCC1OCCCCO", "note": "(stereo not given)", "odorant receptor agonist call": "inactive"},
      {"compound": "C=CCOC(=O)COCCC(C)C", "odorant receptor agonist call": "inactive"},
      {"compound": "OCc1ccccc1", "odorant receptor agonist call": "inactive"},
      {"compound": "Cc1ccc(C(C)C)cc1O", "odorant receptor agonist call": "inactive"},
      {"compound": "C=CC(C)(O)CCC=C(C)CCC=C(C)C", "note": "(stereo not given)", "odorant receptor agonist call": "inactive"},
      {"compound": "CC(C)CCCC(C)(C)O", "odorant receptor agonist call": "inactive"},
      {"compound": "CC(CC=O)c1ccc(C(C)(C)C)cc1", "note": "(stereo not given)", "odorant receptor agonist call": "inactive"},
      {"compound": "CC1CCCCCCCCCCCCC(=O)C1", "note": "(stereo not given)", "odorant receptor agonist call": "inactive"},
      {"compound": "CCC(=O)C=CC1C(C)=CCCC1(C)C", "note": "(stereo not given)", "odorant receptor agonist call": "inactive"},
      {"compound": "C=CC(C)(CCC=C(C)C)OC(C)=O", "note": "(stereo not given)", "odorant receptor agonist call": "inactive"},
      {"compound": "CCCCC1CCC(=O)O1", "note": "(stereo not given)", "odorant receptor agonist call": "inactive"},
      {"compound": "Cc1occc(=O)c1OC(=O)C(C)C", "odorant receptor agonist call": "active"},
      {"compound": "CC1CC(C)(c2ccccc2)CO1", "note": "(stereo not given)", "odorant receptor agonist call": "inactive"},
      {"compound": "CCc1ccc(CC(C)(C)C=O)cc1", "odorant receptor agonist call": "inactive"},
      {"compound": "CC(=O)C=CC1=C(C)CCCC1(C)C", "odorant receptor agonist call": "inactive"},
      {"compound": "CCCC(C)C(=O)OCC", "note": "(stereo not given)", "odorant receptor agonist call": "inactive"},
      {"compound": "CC1=CCC2CC1C2(C)C", "note": "(stereo not given)", "odorant receptor agonist call": "inactive"},
      {"compound": "CCC=C(C)C(O)CCCCC", "note": "(stereo not given)", "odorant receptor agonist call": "inactive"},
      {"compound": "CCOC(=O)CC1(C)OCCO1", "odorant receptor agonist call": "inactive"},
      {"compound": "COc1ccc(C)cc1", "odorant receptor agonist call": "inactive"},
      {"compound": "CCCCCC1COCCC1OC(C)=O", "note": "(stereo not given)", "odorant receptor agonist call": "inactive"},
      {"compound": "CC(C)=CCCC(C)CC=O", "note": "(stereo not given)", "odorant receptor agonist call": "inactive"},
      {"compound": "CCCCCCCCC(OC(C)=O)OC(C)=O", "odorant receptor agonist call": "inactive"},
      {"compound": "COC1CC2CC1C1CC(C=O)CC21", "note": "(stereo not given)", "odorant receptor agonist call": "inactive"},
      {"compound": "CC(CO)CS", "note": "(stereo not given)", "odorant receptor agonist call": "inactive"},
      {"compound": "CC(=O)OCc1ccccc1", "odorant receptor agonist call": "inactive"},
      {"compound": "CCCCCC(S)C(C)CO", "note": "(stereo not given)", "odorant receptor agonist call": "inactive"},
      {"compound": "CCCCCC1C(=O)CCC1CC(=O)OC", "note": "(stereo not given)", "odorant receptor agonist call": "inactive"}
    ]},
    {"biological_target": "T5, OR2T11 (Homo sapiens) (UniProt Q8NH01)", "T5 sequence (whole entry)": "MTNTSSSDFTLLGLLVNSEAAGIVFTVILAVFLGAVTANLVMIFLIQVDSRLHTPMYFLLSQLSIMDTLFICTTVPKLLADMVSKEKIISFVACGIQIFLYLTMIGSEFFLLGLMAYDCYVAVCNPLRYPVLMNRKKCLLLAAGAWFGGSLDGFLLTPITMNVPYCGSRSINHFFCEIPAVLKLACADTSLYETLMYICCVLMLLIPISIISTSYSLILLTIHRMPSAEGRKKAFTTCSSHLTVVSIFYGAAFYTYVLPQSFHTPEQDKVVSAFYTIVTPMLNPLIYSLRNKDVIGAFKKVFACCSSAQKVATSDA", "conditions": "stereoisomer not certain", "in_short": "as §1", "values": [
      {"compound": "CC1CCCCCCCCCCCCC(=O)C1", "note": "(stereo not given)", "odorant receptor agonist call": "inactive"},
      {"compound": "CC(CO)CS", "note": "(stereo not given)", "odorant receptor agonist call": "inactive"},
      {"compound": "CCCCCC(S)C(C)CO", "note": "(stereo not given)", "odorant receptor agonist call": "inactive"}
    ]},
    {"biological_target": "T6, OR2T12 (Homo sapiens) (UniProt Q8NG77)", "T6 sequence (whole entry)": "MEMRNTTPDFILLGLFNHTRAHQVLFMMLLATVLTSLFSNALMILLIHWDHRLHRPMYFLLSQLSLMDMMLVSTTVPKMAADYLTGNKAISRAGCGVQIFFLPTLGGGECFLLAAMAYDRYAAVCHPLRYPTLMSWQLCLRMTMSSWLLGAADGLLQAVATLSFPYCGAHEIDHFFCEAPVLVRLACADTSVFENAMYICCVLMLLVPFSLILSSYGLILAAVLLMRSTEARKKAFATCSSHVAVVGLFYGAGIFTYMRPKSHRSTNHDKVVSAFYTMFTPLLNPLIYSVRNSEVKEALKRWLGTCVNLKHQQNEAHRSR", "conditions": "stereoisomer not certain", "in_short": "as §1", "values": [
      {"compound": "CC1CCCCCCCCCCCCC(=O)C1", "note": "(stereo not given)", "odorant receptor agonist call": "inactive"},
      {"compound": "CC(CO)CS", "note": "(stereo not given)", "odorant receptor agonist call": "inactive"},
      {"compound": "CCCCCC(S)C(C)CO", "note": "(stereo not given)", "odorant receptor agonist call": "inactive"}
    ]},
    {"biological_target": "T7, OR2T2 (Homo sapiens) (UniProt Q6IF00)", "T7 sequence (whole entry)": "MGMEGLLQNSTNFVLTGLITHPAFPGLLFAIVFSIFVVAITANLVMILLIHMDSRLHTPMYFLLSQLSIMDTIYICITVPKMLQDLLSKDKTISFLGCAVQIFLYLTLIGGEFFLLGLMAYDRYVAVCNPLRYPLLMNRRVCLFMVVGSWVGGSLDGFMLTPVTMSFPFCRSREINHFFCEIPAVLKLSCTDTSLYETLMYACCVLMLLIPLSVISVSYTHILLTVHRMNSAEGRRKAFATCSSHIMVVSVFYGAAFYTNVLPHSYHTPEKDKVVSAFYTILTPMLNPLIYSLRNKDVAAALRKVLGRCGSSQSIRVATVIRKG", "conditions": "stereoisomer not certain", "in_short": "as §1", "values": [
      {"compound": "CC1CCCCCCCCCCCCC(=O)C1", "note": "(stereo not given)", "odorant receptor agonist call": "inactive"},
      {"compound": "CC(CO)CS", "note": "(stereo not given)", "odorant receptor agonist call": "inactive"},
      {"compound": "CCCCCC(S)C(C)CO", "note": "(stereo not given)", "odorant receptor agonist call": "inactive"}
    ]},
    {"biological_target": "T8, OR2T27 (Homo sapiens) (UniProt Q8NH04)", "T8 sequence (whole entry)": "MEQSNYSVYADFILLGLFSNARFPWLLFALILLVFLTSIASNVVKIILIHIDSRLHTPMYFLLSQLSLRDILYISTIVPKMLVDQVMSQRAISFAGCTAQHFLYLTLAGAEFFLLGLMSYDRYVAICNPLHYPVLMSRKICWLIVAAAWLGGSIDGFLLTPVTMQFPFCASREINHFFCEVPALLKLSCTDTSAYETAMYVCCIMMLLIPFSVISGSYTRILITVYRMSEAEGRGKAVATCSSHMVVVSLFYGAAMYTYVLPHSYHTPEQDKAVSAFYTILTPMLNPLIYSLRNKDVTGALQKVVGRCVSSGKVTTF", "conditions": "stereoisomer not certain", "in_short": "as §1", "values": [
      {"compound": "CC1CCCCCCCCCCCCC(=O)C1", "note": "(stereo not given)", "odorant receptor agonist call": "inactive"},
      {"compound": "CC(CO)CS", "note": "(stereo not given)", "odorant receptor agonist call": "inactive"},
      {"compound": "CCCCCC(S)C(C)CO", "note": "(stereo not given)", "odorant receptor agonist call": "inactive"}
    ]}
  ]
}
